The source of these data is ChEMBL document CHEMBL1152831, “Synthesis and pharmacological screening of derivatives of isoxazolo[4,5-d]pyrimidine” (2008).

Type in all cases: functional
For assay [1], the system named is Mus musculus. Nature of the assay: Effect on humoral immune response in sheep red blood cells-immunized CBA mouse spleen assessed as number of antibody forming unit per 10^6 viable cells at 10 ug, ip by local hemolysis assay. The method, boiled down: (§1)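 Male and female CBA mice, 12 weeks old, immunized i.p. with 0.2 mL of 5% SRBC in 0.9% NaCl. Compounds (DMSO stock diluted in saline) were given i.p. 2 h later; controls received saline or diluted DMSO. Spleens were taken on day 4 and antibody-forming cells counted by local hemolysis assay per 10⁶ viable splenocytes. Mean of 5 mice per group ±SE, t-test.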

In assay [2] the test system is Mus musculus. Briefly: Effect on humoral immune response in sheep red blood cells-immunized CBA mouse spleen assessed as number of antibody forming unit per 10^6 viable cells at 100 ug, ip by local hemolysis assay. The method, boiled down: as §1
In assay [3] the test system is Mus musculus. Briefly: Effect on delayed type hypersensitivity in sheep red blood cells-immunized CBA mouse assessed as foot-pad edema at 10 ug, ip. The method, boiled down:
(§2)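 Male and female CBA mice, 12 weeks old, sensitized i.v. with 10⁵ SRBCs in 0.2 mL. Compounds were dissolved in DMSO, then diluted in 0.9% NaCl, and given i.p. 2 h later. Controls received saline or diluted DMSO. On day 4, 10⁸ SRBCs in 0.05 mL were injected into the hind footpads. Footpad edema was measured by callipers 24 h later, minus the naive-mouse background. Mean ±SE, t-test.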

Assay [4] concerns Splenocyte. Briefly: Effect on cancavalin-A-induced proliferation in mouse splenocytes at 1 ug/ml assessed as proliferation rate by MTT assay. Put shortly:
(§3)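 Splenocytes from CBA mice were pressed through a screen into Hank's medium. Erythrocytes were lysed with 0.83% NH4Cl, cells washed twice and passed through cotton wool to remove dead cells. They were resuspended in RPMI 1640 with 10% FCS, L-glutamine, pyruvate and antibiotics. 2×10⁵ cells per well, Con A at 2.5 final, compounds across 0.1–10. After 3 days, MTT read as OD 550/630 nm. Mean of quadruplicate wells ±SE, Student's t-test.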
A general note: Formazan colour is commonly taken as a measure of viable cells.

The test system of assay [5] is Splenocyte. Nature of the assay: Effect on cancavalin-A-induced proliferation in mouse splenocytes at 0.1 ug/ml assessed as proliferation rate by MTT assay. Put shortly: as §3
Assay [6] deals with Splenocyte. Briefly: Effect on cancavalin-A-induced proliferation in mouse splenocytes at 10 ug/ml assessed as proliferation rate by MTT assay. The method, boiled down:
as §3

Assay [7] has as its system Mus musculus. Briefly: Effect on delayed type hypersensitivity in sheep red blood cells-immunized CBA mouse assessed as foot-pad edema at 100 ug, ip. Put shortly:
as §2

In assay [8] the test system is CCRF-CEM. Nature of the assay: Antitumor activity against human CCRF-CEM cells.
Assay [9] concerns K562. Briefly: Antitumor activity against human K562 cells.
For assay [10], the system named is MOLT-4. Nature of the assay: Antitumor activity against human MOLT4 cells.
Assay [11] deals with HOP-92. Nature of the assay: Antitumor activity against human HOP92 cells.
The test system of assay [12] is NCI-H522. Nature of the assay: Antitumor activity against human NCI-H522 cells.
Assay [13] concerns HCC 2998. Nature of the assay: Antitumor activity against human HCC2998 cells.
Assay [14] concerns HCT-15. Briefly: Antitumor activity against human HCT15 cells.
Assay [15] concerns SF-539. Briefly: Antitumor activity against human SF539 cells.
In assay [16] the test system is U-251. Nature of the assay: Antitumor activity against human U251 cells.
Assay [17] has as its system LOX IMVI. Nature of the assay: Antitumor activity against human LOXIMVI cells.
The subject of assay [18] is SK-MEL-2. Nature of the assay: Antitumor activity against human SK-MEL-2 cells.
The test system of assay [19] is CAKI-1. Briefly: Antitumor activity against human Caki1 cells.
Where [20] appears, read: read-out: Log10GI50 (converted).
Setting [21] is: read-out: Log10LC50 (converted).

Molecules are shown by their SMILES.

Regarding `C/C=C/C[C@@H](C)[C@@H](O)[C@H]1C(=O)N[C@@H](CC)C(=O)N(C)CC(=O)N(C)[C@@H](CC(C)C)C(=O)N[C@@H](C(C)C)C(=O)N(C)[C@@H](CC(C)C)C(=O)N[C@@H](C)C(=O)N[C@H](C)C(=O)N(C)[C@@H](CC(C)C)C(=O)N(C)[C@@H](CC(C)C)C(=O)N(C)[C@@H](C(C)C)C(=O)N1C` [CYCLOSPORINE], the Activity in assay [1] amounted to 1617; in [2], 953; in assay [3], 6.1. The OD was 0.046 in [4], 0.07 in [5] and 0.001 in [6].

Regarding `Cc1nc(-c2ccccc2)c2onc(-c3nnc(C(=O)NCc4cccnc4)o3)c2n1`, the Activity is given as 1660 in assay [1], 545 in assay [2], 5.9 in assay [3] and 3.5 in assay [7]. The OD was determined as 0.479 in assay [4], 0.483 in assay [5] and 0.482 in assay [6].

Consider `Nc1c(-c2nnc(C(=O)NCc3ccncc3)o2)noc1C(=O)c1ccccc1`, for which the Activity in assay [1] is on record as 1361; in assay [2] it was 574; in assay [3], 7.9; in assay [7] it was 4.9. For the same molecule, the OD in [4] worked out at 0.401; in assay [5] it was 0.442; in assay [6], 0.371.

Consider `Nc1c(-c2nnco2)noc1C(=O)c1ccccc1`, for which the GI50 in [8] (setting [20]) is 18.2 µM; in assay [9] (setting [20]) it was 57.5 µM; in assay [10] (setting [20]) it was 56.2 µM; in assay [11] (setting [20]), 30.9 µM; in assay [12] (setting [20]), 33.9 µM; in assay [13] (setting [20]), 26.9 µM. The GI50 in [14] (setting [20]) was 29.5 µM; in assay [15] (setting [20]), 2.75 µM; in [16] (setting [20]), 16.2 µM; in assay [17] (setting [20]) it was 28.8 µM; in assay [18] (setting [20]), 33.1 µM; in assay [19] (setting [20]) it was 21.9 µM. The CC50 in assay [8] (setting [21]), in assay [9] (setting [21]), in assay [10] (setting [21]), in [11] (setting [21]), in [12] (setting [21]) and in [13] (setting [21]) was over 100 µM each time. In addition, the CC50 in assay [14] (setting [21]) is over 100 µM; in assay [15] (setting [21]) it was 64.6 µM; in [16] (setting [21]), over 100 µM; in [17] (setting [21]) it was over 100 µM; in assay [18] (setting [21]), over 100 µM; in assay [19] (setting [21]) it was over 100 µM. Besides, the TGI was over 100 µM in [8] (read-out: Log10TGI (converted)); over 100 µM in [9] (read-out: Log10TGI (converted)); over 100 µM in [10] (read-out: Log10TGI (converted)); 97.7 µM in [11] (read-out: Log10TGI (converted)); over 100 µM in [12] (read-out: Log10TGI (converted)); 95.5 µM in [13] (read-out: Log10TGI (converted)). Moreover, the TGI is over 100 µM in [14] (read-out: Log10TGI (converted)); 22.4 µM in assay [15] (read-out: Log10TGI (converted)); 69.2 µM in assay [16] (read-out: Log10TGI (converted)); over 100 µM in [17] (read-out: Log10TGI (converted)); over 100 µM in assay [18] (read-out: Log10TGI (converted)); over 100 µM in assay [19] (read-out: Log10TGI (converted)).
